Results taken from ChEMBL document CHEMBL5344415, “Synthesis and Characterization of Phenylalanine Amides Active against Mycobacterium abscessus and Other Mycobacteria” (J Med Chem, 2023).
Converted amounts (≈) assume the structure as drawn.

Experiments:
[1] = test system: Mycolicibacterium smegmatis; experiment: Antibacterial activity against Mycobacterium smegmatis mc2 155 expressing tomato RFP assessed as bacterial growth inhibition incubated for 3 days in 7H9 medium by RFP fluorescence based broth microdilution method; type: functional; details: mc2 155, 72 h, time 3 day
In short: (§1)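 Broth microdilution in 7H9 with 10 % ADS and 0.05 % Tween 80. Twofold nine-point dilution series. Inoculum 5 x 10⁵ cells/mL taken from a mid-log preculture. Incubation at 37 °C, 3 days for M. smegmatis and M. abscessus, 5 days for M. intracellulare. Read-out by RFP fluorescence (ex 544/em 590 nm). Controls were 1 % DMSO and 100 μM amikacin. MIC₉₀ from duplicates, averaged.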

[2] = test system: Mycobacterium tuberculosis; experiment: Antibacterial activity against Mycobacterium tuberculosis H37Rv ATCC 27294 assessed as bacterial growth inhibition incubated for 7 days in 7H9 medium by optical density based microplate reader analysis; type: functional; details: H37Rv ATCC 27294, 168 h, time 7 day
In short: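 Compounds serially diluted in flat-bottom 96-well plates. Mid-log culture mixed in to a final OD₆₀₀ of 0.05. Sealed plates incubated in humidified boxes at 37 °C for 7 days with shaking at 80 rpm. Turbidity read at 600 nm. MIC₉₀ taken from dose–response curves. Two biological replicates, averaged.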

[3] = test system: Mycobacteroides abscessus; experiment: Antibacterial activity against Mycobacterium abscessus ATCC 19977 expressing tomato RFP assessed as bacterial growth inhibition incubated for 3 days in 7H9 medium by RFP fluorescence based broth microdilution method; type: functional; details: ATCC 19977, 72 h, time 3 day; in short: as §1
[4] = test system: Mycobacteroides abscessus; experiment: Antibacterial activity against Mycobacterium abscessus ATCC 19977 expressing tomato RFP assessed as bacterial growth inhibition incubated for 3 days in MHII medium by RFP fluorescence based broth microdilution method; type: functional; details: ATCC 19977, 72 h, time 3 day
In short: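 Broth microdilution in MHII broth with 0.05 % Tween 80, against the RFP-expressing strain. Twofold nine-point dilution series. Inoculum 5 x 10⁵ cells/mL from a mid-log preculture. Incubated 3 days at 37 °C. Read-out by RFP fluorescence (ex 544/em 590 nm). Controls were 1 % DMSO and 100 μM amikacin. MIC₉₀ from duplicates, averaged.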

[5] = test system: Mycobacterium intracellulare; experiment: Antibacterial activity against Mycobacterium intracellulare ATCC 35761 expressing tomato RFP assessed as bacterial growth inhibition incubated for 5 days in 7H9 medium by RFP fluorescence based broth microdilution method; type: functional; details: ATCC 35761, 120 h, time 5 day; in short: as §1
[6] = test system: Mycobacteroides abscessus; experiment: Antibacterial activity against Mycobacterium abscessus Bamboo harboring inactive clarithromycin-sensitive erm41 C28 sequevar assessed as bacterial growth inhibition incubated for 3 days in 7H9 medium by optical density based method; type: functional; details: 72 h, time 3 day
[7] = test system: Mycobacteroides abscessus; experiment: Antibacterial activity against Mycobacterium abscessus ATCC 19977 expressing tomato RFP infected in human THP-1 cells assessed as bacterial growth inhibition incubated for 4 days in RPMI medium by RFP fluorescence based assay; type: functional; details: ATCC 19977, 96 h, time 4 day
In short: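 RFP M. abscessus washed, moved into RPMI, filtered through 5 µm and opsonised with 10 % human serum for 30 min. THP-1 cells infected at MOI 5:1 with PMA 40 ng/mL for 4 h at 37 °C, then washed. Infected cells (1x10⁵/well) given a ten-point twofold series. Incubated 4 days at 37 °C, 5 % CO₂. Cells PFA-fixed and DAPI-stained. RFP quantified by imaging. Controls were DMSO and 1.5 µM bedaquiline. Duplicate.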

A-375 = experiment: Cytotoxicity against human A-375 cells assessed as reduction in cell viability incubated for 72 hrs by SRB assay; type: toxicity, cell-based
HT-29 = experiment: Cytotoxicity against human HT-29 cells assessed as reduction in cell viability incubated for 72 hrs by SRB assay; type: toxicity, cell-based
MCF7 = experiment: Cytotoxicity against human MCF7 cells assessed as reduction in cell viability incubated for 72 hrs by SRB assay; type: toxicity, cell-based
A2780 = experiment: Cytotoxicity against human A2780 cells assessed as reduction in cell viability incubated for 72 hrs by SRB assay; type: toxicity, cell-based
NIH3T3 = experiment: (§2) Cytotoxicity against mouse NIH3T3 cells assessed as reduction in cell viability incubated for 72 hrs by SRB assay; type: toxicity, cell-based; details: nih3t3
HeLa = experiment: Cytotoxicity against human HeLa cells assessed as reduction in cell viability incubated for 72 hrs by SRB assay; type: toxicity, cell-based
HEK293 = experiment: Cytotoxicity against HEK293 cells assessed as reduction in cell viability incubated for 72 hrs by SRB assay; type: toxicity, cell-based, Homo sapiens
[8] = Kinetic solubility of compound in PBS at 0.78 to 500 uM measured immediately by nephelometric method; type: physicochemical; details: buffer, dose 0.78-500 µM
In short: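 DMSO stocks prediluted in DMSO, then diluted 1:50 into PBS (2 % DMSO final) and read immediately by nephelometry at 0.78–500 μM; blank-corrected data fitted by segmental regression; quadruplicates from one stock.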

[9] = as §2; type: toxicity, cell-based; details: mouse, NIH3T3 cells
[10] = test system: Mycobacteroides abscessus; experiment: Bactericidal activity against Mycobacterium abscessus ATCC 19977 assessed as reduction in viable bacteria at 3.13 uM incubated for 4 days by microplate dilution assay relative to control; type: functional; details: time 4 day
In short: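 After 4 days in the microplate dilution assay, 10 µl samples (undiluted or 1:100) were plated on 7H10 with glycerol, ADS and 400 µg/mL hygromycin. Colonies counted after 4 days at 37 °C. Done in triplicate. CFU/mL compared with the inoculum counted before incubation.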

[11] = test system: Mycobacteroides abscessus; experiment: Bactericidal activity against Mycobacterium abscessus ATCC 19977 assessed as reduction in viable bacteria at 6.25 uM incubated for 4 days by microplate dilution assay relative to control; type: functional; details: time 4 day
[12] = test system: Mycobacteroides abscessus; experiment: Antibacterial activity against MMV688845-resistant Mycobacterium abscessus Bamboo 845R-2.1 harboring rpoB/beta subunit P473L mutation assessed as bacterial growth inhibition incubated for 3 days by optical density based analysis; type: functional; details: Bamboo 845R-2.1, 72 h, time 3 day
In short: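 Tenfold-point twofold dilution series in 7H9, final DMSO 1 %. Final ranges typically 50–0.098 or 6.25–0.012 μM. Mid-log culture added to an initial OD₆₀₀ of 0.05 (5*10⁶ CFU/mL). Incubated 3 days at 37 °C with shaking at 110 rpm. Growth taken as OD₆₀₀ on day 3 minus day 0, as % of drug-free wells. MIC₉₀ read visually from the curves. Clarithromycin as control. Two biological replicates, averaged.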

| Structure (SMILES) | MIC90 [1] | MIC90 [2] | MIC90 [3] | MIC90 [4] | MIC90 [5] | MIC50 [6] | MIC90 [6] | MIC50 [7] | MIC90 [7] | EC50 (A-375) | EC50 (HT-29) | EC50 (MCF7) | EC50 (A2780) | EC50 (HeLa) | EC50 (HEK293) | Kinetic_solubility [8] | EC50 at 72 h [9] | Activity [10] | Activity [11] | MIC90 [12] | other results |
| --- | --- | --- | --- | --- | --- | --- | --- | --- | --- | --- | --- | --- | --- | --- | --- | --- | --- | --- | --- | --- | --- |
| O=C(N[C@H](Cc1ccccc1)C(=O)Nc1cc(F)ccc1N1CCS(=O)(=O)CC1)c1ccccc1F | 1.56 µM (≈ 0.801 µg/mL) | 0.78 µM (≈ 0.401 µg/mL) | 3.13 µM (≈ 1.61 µg/mL) | 3.13 µM (≈ 1.61 µg/mL) | 0.1 µM (≈ 0.0514 µg/mL) | 0.4 µM (≈ 0.205 µg/mL) | 4.5 µM (≈ 2.31 µg/mL) | 0.39 µM (≈ 0.2 µg/mL) | 3.13 µM (≈ 1.61 µg/mL) | > 30 µM | > 30 µM | 25.9 µM | 23.2 µM | > 30 µM | > 30 µM | 32 µM |  |  |  |  | EC50 (NIH3T3): 24.2 µM |
| O=C(N[C@H](Cc1ccccc1)C(=O)Nc1ccccc1N1CCSCC1)c1cccs1 | 3.13 µM (≈ 1.41 µg/mL) | 6.25 µM (≈ 2.82 µg/mL) | 12.5 µM (≈ 5.65 µg/mL) | 50 µM (≈ 22.6 µg/mL) | 0.78 µM (≈ 0.352 µg/mL) | 2.5 µM (≈ 1.13 µg/mL) | 14 µM (≈ 6.32 µg/mL) | 12.5 µM (≈ 5.65 µg/mL) | > 100 µM | > 30 µM | > 30 µM | 16.4 µM | 19.8 µM | > 30 µM | 19.1 µM | 34 µM | > 30 µM |  |  |  |  |
| O=C(N[C@H](Cc1ccccc1)C(=O)Nc1ccccc1N1CCS(=O)(=O)CC1)c1cccs1 | 1.56 µM (≈ 0.754 µg/mL) | 0.2 µM (≈ 0.0967 µg/mL) | 3.13 µM (≈ 1.51 µg/mL) | 3.13 µM (≈ 1.51 µg/mL) | 0.1 µM (≈ 0.0484 µg/mL) | 0.24 µM (≈ 0.116 µg/mL) | 1.7 µM (≈ 0.822 µg/mL) | 0.78 µM (≈ 0.377 µg/mL) | 6.25 µM (≈ 3.02 µg/mL) | > 30 µM | > 30 µM | > 30 µM | 23.6 µM | > 30 µM | > 30 µM | 62 µM | > 30 µM | 95% | 99% |  |  |
| O=C(N[C@H](Cc1ccccc1)C(=O)Nc1ccccc1N1CC[S+]([O-])CC1)c1ccccc1F |  |  | 6.25 µM (≈ 3 µg/mL) | 3.13 µM (≈ 1.5 µg/mL) | 0.1 µM (≈ 0.048 µg/mL) | 0.4 µM (≈ 0.192 µg/mL) | 2.1 µM (≈ 1.01 µg/mL) | 0.78 µM (≈ 0.374 µg/mL) | 12.5 µM (≈ 5.99 µg/mL) | > 30 µM | > 30 µM | > 30 µM | > 30 µM | > 30 µM | > 30 µM | 431 µM | > 30 µM | 81% | 99% | 100 µM (≈ 48 µg/mL) |  |
| O=C(N[C@H](Cc1ccccc1)C(=O)Nc1ccccc1N1CCSCC1)c1ccccc1F | 3.13 µM (≈ 1.45 µg/mL) | 6.25 µM (≈ 2.9 µg/mL) | 12.5 µM (≈ 5.79 µg/mL) | 50 µM (≈ 23.2 µg/mL) | 0.78 µM (≈ 0.362 µg/mL) | 3 µM (≈ 1.39 µg/mL) | 18 µM (≈ 8.34 µg/mL) | 12.5 µM (≈ 5.79 µg/mL) | > 100 µM | 18.6 µM | > 30 µM | 13.6 µM | 14.9 µM | > 30 µM | 6.3 µM | 28 µM | > 30 µM |  |  |  |  |
| O=C(N[C@H](Cc1ccccc1)C(=O)Nc1ccccc1N1CC[S+]([O-])CC1)c1cccs1 | 1.56 µM (≈ 0.729 µg/mL) | 0.4 µM (≈ 0.187 µg/mL) | 3.13 µM (≈ 1.46 µg/mL) | 6.25 µM (≈ 2.92 µg/mL) | 0.1 µM (≈ 0.0468 µg/mL) | 0.33 µM (≈ 0.154 µg/mL) | 2 µM (≈ 0.935 µg/mL) | 3.13 µM (≈ 1.46 µg/mL) | 25 µM (≈ 11.7 µg/mL) | > 30 µM | > 30 µM | > 30 µM | > 30 µM | > 30 µM | > 30 µM | 271 µM | > 30 µM | 58% | 99% | > 100 µM |  |
